Assay results taken from the EternaBench riboswitch data.

System: MS2 coat protein
Assay: apparent Kd, MS2 coat protein; higher = weaker binding; RNA-MaP array; FMN 200 µM where present
Outline: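 Two titrations, one without ligand and one with constant ligand, were run with SNAP-549-labelled MS2 coat protein from 0.7 or 1.5 nM, doubling to 3 µM. The targets were designs transcribed by stalled E. coli RNA polymerase on Illumina sequencing-chip clusters, in 100 mM Tris-HCl pH 7.5, 80 mM KCl, 4 mM MgCl2, BSA, DTT, yeast tRNA and Tween-20. The apparent Kd is the median of filtered per-cluster binding-curve fits, with green signal normalised to red-channel RNA signal and control-cluster median Fmax.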

[1] = designed as: OFF switch for flavin mononucleotide, no ligand
[2] = ligand present: flavin mononucleotide, designed as: OFF switch for flavin mononucleotide
[3] = designed as: ON switch for flavin mononucleotide, no ligand
[4] = ligand present: flavin mononucleotide, designed as: ON switch for flavin mononucleotide

Row | Sequence | apparent Kd [1] | apparent Kd [2] | apparent Kd [3] | apparent Kd [4]
1 | GCACGGCAUGUAGGAUAUCGAGCGCCGGGCGCUCGAGAAGGACAUGAGGAUCACCCAUGUAUUCUCAGUGAGAGAGUGCUGUGC | 36.1 nM | 55.9 nM | – | –
2 | CGCUGAGGCGAGAAGGCACAAGAGUGGUGGCGGACAUGAGGAUCACCCAUGUGAGGAUAUCGCACUUGGCGGUGCCUAAAACUA | 344 nM | 39 nM | – | –
3 | ACGUGUCGUGUAGGAUAUGACACAGGAAACUGGUCAGAAGGACAUGAGGAUCACCCAUGUAAAGUGUUUAAGGAUGACGUAUGC | 49.9 nM | 151 nM | – | –
4 | AUGGACGAAGGAUAUGCAUGGAGACCGGGCAGUUCAGCGCUACAUGAGGAUCACCCAUGUAGAAGGUCGCUCCC | 16 nM | 24.6 nM | – | –
5 | AUCAGCUCGUCAGGAUAUCCGUCACUGCGUCAGCAGUGUGGUAAGAUCACAUGAGGAUCACCCAUGUAGAAGGGACGAGCUGAU | 6.08 nM | 6.5 nM | – | –
6 | GUCAGCUCGUGAGGAUAUACAACACUGCUUCGGCAGUGUAUUAAGAUCACAUGAGGAUCACCCAUGUAGAAGGCACCAGCUGAU | 16.3 nM | 215 nM | – | –
7 | UACAUGAGGAUCACCCAUGUUUUGUCGUGUAUGGUAUUUAUCUAGGAUAUCAAUUUGUAUAUUUAUGAGAAGGAGAAUAUUAAU | 34.5 nM | 39.6 nM | – | –
8 | GAGUGACACCAGAAGGGCCAGGAAAGAACACUGGUAGGAUAUGGAGCGCCCUCGUAACGACCGACAUGAGGAUCACCCAUGUCC | – | – | 117 nM | 28.1 nM
9 | UUUUUUUUUAGAGGAUAUAUUGUGUGUUAUAUAAUAGAAGGCUAAACAAACAUGAGGAUCACCCAUGUUGUCCAUGUCGUCGGC | – | – | 15.3 nM | 20.7 nM
10 | UAUGUGACACAGAAGGCCAGUCACAUGAGGAUCACCCAUGUAGUAAAGUGGAGGAUAUGUGUGCCUAGCAACUUACUAGCAAGA | – | – | 107 nM | 9.61 nM
11 | CAGGUAGACUGAGGAUAUACAAGACUUAGUCUAUCUAGGUCAAAAUCCACAUGAGGAUCACCCAUGUAGAAGGCAGUCUGCCUG | 17.6 nM | 46.8 nM | – | –
12 | GUAGAGUAAGGAUAUAGUGAAUAGGAUAGAAUGGUUAGAAACUAGAAGGUACAUGAGGAUCACCCAUGUAAUGU | 23.6 nM | 21.2 nM | – | –
13 | GGCUCCGCUCGAGGAUAUAGCUGCAUGUAGUGUCCUGAGGCACAUGAGGAUCACCCAUGUGUAGGCUAGAAGGCGACGGACGUU | 121 nM | 249 nM | – | –
14 | CAGCUGAAUGUGAGGAUAUGUCUAGCUUCGGCUAGACAGAAGGCACAUGAGGAUCACCCAUGUCUCAACAGCUG | 36.7 nM | 488 nM | – | –
15 | GAAGCUAUCGGAGGAUAUUCAUAGCCGAAAGGCACAUGAGGAUCACCCAUGUGCGGAAACGCUUGGGAGAAGGCCGAUAGCUUC | – | – | 25.4 nM | 14.7 nM
16 | UCAAUUUUGCGAGGAUAUCGACCAUUCCUCUUUACAUGAGGAUCACCCAUGUACUUAUUCUACAACGAGAAGGCGCUCAUAGUU | 37.5 nM | 43 nM | – | –
17 | UCAUCAACGGGCGGGUCGGUUGGACAUGAGGAUCACCCAUGUAGAAGGACCGGUGGACUCCGGCGGUAGGAUAUACAUAUGGUG | 29.2 nM | 36.7 nM | – | –
18 | GCAGGCAACGAGAAGGGAGUACAUGAGGAUCACCCAUGUGUCCUCUGCGGCUCAGGAUAUCGCCCUGGGAAAGGUAAGCCUUAA | 39.7 nM | 176 nM | – | –
19 | GAGAUGUCAGGAUAUGUGUAAAGAAUAAAACAAAUAACAACACAGAAGGGACAUGAGGAUCACCCAUGUUACUC | 24.9 nM | 54.6 nM | – | –
20 | AAUUAUUGAUGAGGAUAUUGUGGUGAAACACGACAAGAAGGCAUUAUUCACAUGAGGAUCACCCAUGUGAGCCUGGUGCAUAUA | 15.5 nM | 13.8 nM | – | –
21 | AUCAAGUGAGGAUAUGAUUAUACAACAAACUAACAUCUACAUCAGAAGGCACAUGAGGAUCACCCAUGUUUGUC | 18.1 nM | 16.6 nM | – | –
22 | GGUGGACAUGAGGAUCACCCAUGUGAGGAUAUCGGCUGGCUACUGGCUGACGGCUGCUCGAGAAGGCGCAUUGU | 40 nM | 73.6 nM | – | –
23 | UGAUAGGACAGAGGAUAUGCCGAUAGGAUUUACUAUCGAAGAAUCCUCACAUGAGGAUCACCCAUGUAGAAGGCUGUCCUAUCU | 7.36 nM | 35.9 nM | – | –
24 | GGGUGGCGUAGAGGAUAUAUGGUACAUGAGGAUCACCCAUGUGCAUAUGAUGUUCAUGUUUAUGUAUAGAAGGCUACGUCGCUA | – | – | 40.6 nM | 42.8 nM

Row | Sequence | apparent Kd [1] | apparent Kd [2] | apparent Kd [3] | apparent Kd [4]
25 | GGAAAACAUGAGGAUCACCCAUGUGAGGAUAUCGAUGUCCAGGGCCGGGUGCGGGACUCGAGAAGGCACUUGGA | 64.5 nM | 41.6 nM | – | –
26 | AAACACGGACAUGAGGAUCACCCAUGUGGCGAAAGCCUAGGGAGAAGGCAGUAUGCAAAGCAUUCUGAGGAUAUUCAUACCGUG | – | – | 160 nM | 13.4 nM
27 | CGCAACUCUUCUCAUGUAAACAUGAGGAUCACCCAUGUAAUGAGAAGGAGGAAGAAGAGAGAUUCCUAGGAUAUCAGAGUUGCG | 5.41 nM | 5.52 nM | – | –
28 | UCUGGAGCAGGAUAUGCAUUCGUGCUUCGGCACGUAAGGUCACAUGAGGAUCACCCAUGUAGAAGGGCUCCAGA | 19.2 nM | 34 nM | – | –
29 | CUAAAUCAUGUAGGAUAUGCAUGGCGAAGCUACGCAGAAGGACAUGAGGAUCACCCAUGUCUGUCCGUCUGCGUACAGACGGAC | 20.4 nM | 115 nM | – | –
30 | GUAGCUAUCGGAGGAUAUUCAUGAAACAUGAGGAUCACCCAUGUUAAAUUGGGAGAAGGCCGAUAGCUACAAGAGCGAAAGCUC | – | – | 7.5 nM | 5.32 nM
31 | GGCAGAUGAGGAUAUACGUGCAAUCAGUGAUCCAGCCAUUAACAUGAGGAUCACCCAUGUAGAAGGCGUUUUCU | 115 nM | 195 nM | – | –
32 | AAUAUAAGAGCUGGUCUCAAAAGAACAUGAGGAUCACCCAUGUAGGAUAUCAGCACGAUAAGUGCUGAGAAGGACAUCCAGCUC | 14.5 nM | 18.6 nM | – | –
33 | CGUAACUGCAUAGGAUAUUGAUACAUGAGGAUCACCCAUGUUUUUGGGAUUAGUAAUAUAUUAAGCAAGAAGGAUGGAGUUACG | – | – | 74.2 nM | 39.9 nM
34 | GGAGACCUCACAGGAUAUGCUGGACUUUGUCCAGCAGAAGGGUGAACAUGAGGAUCACCCAUGUGGUCUUCCAAAAUAUUUAAU | – | – | 693 nM | 280 nM
35 | CCACGUCCCAUUAACAUGAGGAUCACCCAUGUCAAAAGACAUGAGGAUAUGCUACCUAAUUGGUAGCAGAAGGCAUGGACGUGG | – | – | 953 nM | 87.8 nM
36 | ACUAGAUGAGGAUAUGCAUGUUUUCAUGUUCUUCUAGAUUAACAUGAGGAUCACCCAUGUAGAAGGCGUCUUAU | 19.4 nM | 37.9 nM | – | –
37 | AAUUGACCGCUAGGAUAUGCACAUGAGGAUCACCCAUGUAAGCGUGUAAAGUGGUAUGCCCGUGUGUAGAAGGAGCGAUGCUGA | 47.6 nM | 40.6 nM | – | –
38 | CGACCCUAAACGAAAUUAUGCAGUCAGGAUAUACAUGAGGAUCACCCAUGUGCGUACCAACUCGUGUAGAAGGGACUUUUAGGG | 24.7 nM | 84.6 nM | – | –
39 | UGUAUAUAGGCAGGAUAUACAUGAAUAUAUAUGAUGUAGUAUGAUGUAACAUGAGGAUCACCCAUGUAGAAGGGCCAGUAUAUA | 45.3 nM | 129 nM | – | –
40 | AAGAUGCGGGUAGGAUAUGGAGAGAAAGAAAGACCAGAAGGACUGGUCACACAACAUGAGGAUCACCCAUGUGUGUGUUGCGAA | 11.8 nM | 8.91 nM | – | –
41 | CGAUAUGAUGCAGGAUAUCUAUCUUGAAUGAGGAGAGAAGGGCAUAGGGAGACAUAAGCCUUAUUACAUGAGGAUCACCCAUGU | 12.9 nM | 12 nM | – | –
42 | AAUAAAUAUAAAUUUUAUUUGUCGUAGGAUAUGGGUGACAUGAGGAUCACCCAUGUUGCAGACGACCAGAAGGGCGGCGGAUAU | – | – | 117 nM | 23.2 nM
43 | GCAGGCUGCUCUGAAGCUACAUUCGAGGAUAUGAUCCAAGACAUGAGGAUCACCCAUGUAGAAGAUCAGAAGGCGAUGGCUAGG | – | – | 89.8 nM | 9.77 nM
44 | CAGGUAGCUACAGGAUAUACACGUCUGGAUAAACCAGACGAAUACCUUACAUGAGGAUCACCCAUGUAGAAGGGUAGCUGCCUG | 16.9 nM | 19.8 nM | – | –
45 | UUUGCAUUCCGAGGAUAUUCAUAUAAUAAAUACACAUGAGGAUCACCCAUGUGGCGAUAGCCUAGGGAGAAGGCGGUUUGCUUU | – | – | 22.3 nM | 24 nM
46 | GGUUGGCGAGGAUAUACAUGAGGAUCACCCAUGUGGUCCUGCGAUGGUGUCGCCCUUUGUAGAAGGCGCGGGUC | 45 nM | 42.5 nM | – | –
47 | GAUCUCGUCUAGAAGGUGUAAUAUAUAGUAGUACAAGGAUAUAGACAUGAGGAUCACCCAUGUCGUGCCUGGGCUCAUCUUAAA | 5.92 nM | 7.64 nM | – | –
